Assay results published in publication PMC2193784 (The Journal of Experimental Medicine, 2003).
Blank lines part the entries; values can stand above or below the molecule they belong to. Ends that are not written are not given here.

Tests used:
I-A^u [1] = target: T1, I-A^u (Mus musculus, UniProt P06344+P14438); conditions: for Copy/cell: peptides eluted from I-A^u, T cell–depleted B10.PL splenocytes, MBP 95 μg/ml, 16 h, 37°C, based on copy number/cell of MBPAc1-18, determined by comparison to angiotensin control; for times more detected than MBP125–135 peptides: eluted from I-A^u, MBP-pulsed splenocytes
T1 sequence (P14438 1-227): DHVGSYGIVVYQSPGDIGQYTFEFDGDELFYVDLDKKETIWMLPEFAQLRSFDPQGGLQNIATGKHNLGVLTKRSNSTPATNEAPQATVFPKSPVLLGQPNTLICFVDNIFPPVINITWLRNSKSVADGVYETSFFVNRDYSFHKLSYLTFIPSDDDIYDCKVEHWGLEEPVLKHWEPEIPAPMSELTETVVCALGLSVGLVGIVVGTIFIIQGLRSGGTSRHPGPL
T1 sequence (P06344 28-263): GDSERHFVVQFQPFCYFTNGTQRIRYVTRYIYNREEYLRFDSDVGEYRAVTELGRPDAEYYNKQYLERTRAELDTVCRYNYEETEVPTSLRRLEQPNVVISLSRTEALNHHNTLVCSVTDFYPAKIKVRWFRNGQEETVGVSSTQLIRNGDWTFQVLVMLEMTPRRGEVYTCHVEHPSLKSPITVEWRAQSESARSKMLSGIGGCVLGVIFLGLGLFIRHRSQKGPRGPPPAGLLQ
Outline: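 Spleen cells depleted of T cells (2 × 10^6 cells/ml in RPMI) were incubated 16 h at 37°C with MBP (95 μg/ml). I-Au was captured with anti-I-Au antibody on Protein A beads. Peptides were eluted in 10% acetic acid through a 10 kD filter. About 6 × 10^6 cell equivalents were spiked with 2 fmol angiotensin I and run on C18 gradient LC into FT-ICR MS. Amounts were normalized to the angiotensin standard, and identity was confirmed by CAD MS/MS and coelution with synthetic peptide.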

[2] = test system: T cells from MBP-primed mice; conditions: synthetic peptides; cited from earlier work
I-A^u [3] = target: T1, I-A^u; conditions: cited from earlier work
[4] = target: Detergent soluble I-A^u (mouse); experiment: dissociation kinetics of fluorescein-labelled peptide
[5] = test system: MBPAc1–11-specific TCR Tg T cells; assay type: cell-based, mouse; conditions: 50 uM peptide; fixed splenocytes; two TCR Tg lines
Outline: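 T cells from MBPAc1–11 TCR transgenic mice were purified with anti-Vα2.3 or anti-Vβ8.1/8.2 and sorted free of I-Au+ cells. They were plated at 2 × 10^5/well in complete RPMI with 50 uM peptide or 95 μg/ml MBP. APCs were 10^6 splenocytes per well, either irradiated live or fixed in 0.1% paraformaldehyde for 5 min at room temperature. Cultures ran 48 h, were pulsed with [3H]-thymidine and harvested 18 h later.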

I-A^u [6] = target: T1, I-A^u; experiment: Dissociation of fluorescein-labeled MBP peptides from soluble I-A^u; assay type: binding; conditions: for dissociation kinetics (in words): fluorescein-labeled peptide, soluble I-A^u, 1 h at 37°C, Fig. 2
[7] = by competition for I-A^u binding; cited from earlier work
MBP-specific T cells = conditions: B10.PL MBP-deficient shiverer (MBP^−/−) mice; cited from earlier work
[8] = biphasic dissociation, 1 h incubation at 37°C, pH 5.3, HPSEC fluorescence
[9] = incubation with I-A^u for 1 h at 37°C

Molecule: 120-137: MBP peptide from the MBP121–150 region eluted from I-A^u (IQEDPTAASGGLDVMASQ; UniProt P04370 120-137, looked up, fragment)
Copy/cell (I-A^u [1]): 3.4 copy/cell

Molecule: 124-137: MBP peptide from the MBP121–150 region eluted from I-A^u (PTAASGGLDVMASQ; UniProt P04370 124-137, looked up, fragment)
Copy/cell (I-A^u [1]): 9.2 copy/cell

Molecule: Ac1-19: N-acetylated NH2-terminal MBP peptide eluted from I-A^u
Copy/cell (I-A^u [1]): 6.7 copy/cell

Molecule: Ac1-20: N-acetylated NH2-terminal MBP peptide eluted from I-A^u (Ac-MGNHSGKRELSAEKASKDGE; UniProt P04370 1-20, looked up, fragment)
Copy/cell (I-A^u [1]): 24.4 copy/cell

Molecule: Ac1-22: N-acetylated NH2-terminal MBP peptide eluted from I-A^u (Ac-MGNHSGKRELSAEKASKDGEIH; UniProt P04370 1-22, looked up, fragment)
Copy/cell (I-A^u [1]): 5.7 copy/cell

Molecule: MBP125–135: synthetic peptide; core epitope within MBP121–150 (TAASGGLDVMA; UniProt P04370 125-135, looked up, fragment)
stimulation of T cells from MBP-primed mice [2]: stimulated T cells from MBP-primed mice
affinity for I-A^u (in words) (I-A^u [3]): high affinity for I-A^u

Molecule: MBP136–146: synthetic peptide; epitope within MBP121–150 (SQKRPSQRSKY; UniProt P04370 136-146, looked up, fragment)
stimulation of T cells from MBP-primed mice [2]: stimulated T cells from MBP-primed mice
affinity for I-A^u (in words) (I-A^u [3]): high affinity for I-A^u

Molecule: MBPAc1–17: N-acetylated NH2-terminal MBP peptide eluted from I-A^u
times more detected than MBP125–135 peptides (I-A^u [1]): ~20 times

Molecule: MBPAc1–18: N-acetylated NH2-terminal MBP peptide containing both the MBPAc1–11 and MBP5–16 registers
times more detected than MBP125–135 peptides (I-A^u [1]): ~20 times
Copy/cell (I-A^u [1]): 622.0 copy/cell
T cell response on fixed APCs (in words) [5]: respond well
t1/2fast (rapid-dissociation phase) (I-A^u [6]; [8]): 3.7 h
t1/2slow (slow phase) (I-A^u [6]; [8]): 117 h
dissociation kinetics (in words) (I-A^u [6]): biphasic kinetics
peptide bound in long-lived complexes (slow phase) (I-A^u [6]; [9]): ~62%
peptide bound in short-lived complexes (faster phase) (I-A^u [6]; [9]): ~38%
peptide bound in the long phase (I-A^u [6]; incubation with I-A^u for 16 h, unpublished data): 77%

Molecule: MBPAc9–20: MBP peptide (rat) of earlier work (ref 17) (Ac-RHGSKYLATAST; UniProt P02688 10-21, looked up, fragment)
inhibition of EAE [7]: inhibited EAE induced by immunization with rat MBPAc1–11

Molecule: rat MBPAc5–20: rat MBP peptide of earlier work (ref 17)
inhibition of EAE [7]: inhibited EAE induced by immunization with rat MBPAc1–11

B1: myelin basic protein (protein, UniProt P04370 1-250, looked up)
Myelin basic protein: MGNHSGKRELSAEKASKDGEIHRGEAGKKRSVGKLSQTASEDSDVFGEADAIQNNGTSAEDTAVTDSKHTADPKNNWQGAHPADPGNRPHLIRLFSRDAPGREDNTFKDRPSESDELQTIQEDPTAASGGLDVMASQKRPSQRSKYLATASTMDHARHGFLPRHRDTGILDSIGRFFSGDRGAPKRGSGKDSHTRTTHYGSLPQKSQHGRTQDENPVVHFFKNIVTPRTPPPSQGKGGRDSRSGSPMARR
T cell response after immunization (MBP-specific T cells): strong T cell responses directed toward MBP121–150

The next lines start with results.

Copy/cell (I-A^u [1]): 9.2 copy/cell
Molecule: 123-136: MBP peptide from the MBP121–150 region eluted from I-A^u (DPTAASGGLDVMAS; UniProt P04370 123-136, looked up, fragment)

Copy/cell (I-A^u [1]): 18.1 copy/cell
Molecule: Ac1-16: N-acetylated NH2-terminal MBP peptide eluted from I-A^u (Ac-MGNHSGKRELSAEKAS; UniProt P04370 1-16, looked up, fragment)

dissociation half-life (t1/2) [4]: 0.5 h
Molecule: MBPAc1–11 (synthetic, fluorescein-labelled) (peptide)

dissociation kinetics (in words) (I-A^u [6]): monophasic fast dissociation
Molecule: MBPAc1–11: N-acetylated NH2-terminal MBP epitope, low affinity I-A^u register (Ac-MGNHSGKRELS; UniProt P04370 1-11, looked up, fragment)
binding to I-A^u (in words) (I-A^u [3]): binds I-A^u poorly
T cell response on fixed APCs (in words) [5]: responded well

dissociation half-life, fast phase (t1/2fast) [4]: 3.7 h
dissociation half-life, slow phase (t1/2slow) [4]: 117 h
percent of bound peptide in long-lived complexes [4]: 62%
percent of bound peptide in short-lived complexes [4]: 38%
percent of bound peptide in the long phase [4]: 77%
Molecule: MBPAc1–18 (synthetic, fluorescein-labelled) (peptide)
